Tests used:
Trypanosoma cruzi [1] = test: Effect on oxygen redox cycling in Trypanosoma cruzi Tulahuen assessed as oxygen consumption per mg of protein relative to control; type: functional; parameters: concentration or dose not given beside the values
In short: (§1)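 Tulahuen epimastigotes were harvested on day 4 or 5 (500g, 10 min), washed and resuspended in 0.05 M sodium phosphate buffer pH 7.4 (0.107 M NaCl, 0.05 M KH2PO4). Respiration was measured polarographically with a Clark electrode as nanoatoms-gram O/min/mg protein, as % of control. Redox cycling was measured with 20 mM KCN, as % of KCN control. Values are means of three experiments.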

Trypanosoma cruzi [2] = test: Growth inhibition of Trypanosoma cruzi Tulahuen epimastigotes assessed as drug level causing decrease in growth constant; type: functional, organism-based
In short: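 Tulahuen epimastigotes were seeded at 3 × 10^6/mL in Diamond's medium with 4 µM hemin, 5% FBS and penicillin/streptomycin at 28 °C. Drugs were added in DMSO (1% final) at several concentrations, in triplicate. Growth was followed daily for 10 days by nephelometry and fitted to first-order kinetics to give the growth constant k. ICk50 is the concentration lowering k by 50%.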

Trypanosoma cruzi [3] = test: Effect on oxygen uptake per mg of protein in Trypanosoma cruzi Tulahuen epimastigotes relative to control; type: functional; parameters: concentration or dose not given beside the values; in short: as §1
Trypanosoma cruzi [4] = test: Antitrypanosomal activity against Trypanosoma cruzi MF assessed as trypomastigote viability at 1.93 uM by MTT assay relative to control
Trypanosoma cruzi [5] = test: Antitrypanosomal activity against Trypanosoma cruzi MF assessed as trypomastigote viability at 20.1 uM by MTT assay relative to control
Trypanosoma cruzi [6] = test: Antitrypanosomal activity against Trypanosoma cruzi MF assessed as trypomastigote viability at 0.19 uM by MTT assay relative to control
Trypanosoma cruzi [7] = test: Antitrypanosomal activity against Trypanosoma cruzi MF assessed as trypomastigote viability at 31.3 uM by MTT assay relative to control
Trypanosoma cruzi [8] = test: Antitrypanosomal activity against Trypanosoma cruzi MF assessed as trypomastigote viability at 38.1 uM by MTT assay relative to control
Trypanosoma cruzi [9] = test: Antitrypanosomal activity against Trypanosoma cruzi MF assessed as trypomastigote viability at >100 uM by MTT assay relative to control
Trypanosoma cruzi [10] = test: Antitrypanosomal activity against Trypanosoma cruzi MF assessed as trypomastigote viability at 24.5 uM by MTT assay relative to control
Trypanosoma cruzi [11] = test: Antitrypanosomal activity against Trypanosoma cruzi MF assessed as trypomastigote viability at 22.2 uM by MTT assay relative to control
Trypanosoma cruzi [12] = test: Antitrypanosomal activity against Trypanosoma cruzi MF assessed as viability at 3.75 uM by MTT assay relative to control
Trypanosoma cruzi [13] = test: Antitrypanosomal activity against Trypanosoma cruzi MF assessed as trypomastigote viability at 24.7 uM by MTT assay relative to control

Row | Compound | Activity (Trypanosoma cruzi [1]) [%] | IC50 (Trypanosoma cruzi [2]) [µM] | Activity (Trypanosoma cruzi [3]) [%] | also measured
1 | O=C(Cn1ccnc1[N+](=O)[O-])NCc1ccccc1 [BENZNIDAZOLE] | 82 | 20.6 | 57.8 | –
2 | CC(=O)CCC1=C(O)C(=O)c2ccccc2C1=O | 100 | 35.2 | 100.6 | –
3 | CC1CCC2=C(O1)c1ccccc1C(=O)C2=O (stereo not given) | 100 | 1.93 | 100.6 | Activity (Trypanosoma cruzi [4]): 40.3%
4 | CC1(C)C=CC2=C(O1)C(=O)c1ncccc1C2=O | 254 | 20.1 | 243.3 | Activity (Trypanosoma cruzi [5]): 44.8%
5 | CC1(C)CC(O)C2=C(O1)C(=O)c1ncccc1C2=O (stereo not given) | 55 | 0.19 | 33.2 | Activity (Trypanosoma cruzi [6]): 8.8%
6 | CC(C)=CCC1=C(O)C(=O)c2ccccc2C1=O [LAPACHOL] | 82 | 31.3 | 51.8 | Activity (Trypanosoma cruzi [7]): 41.7%
7 | COc1cccc2c1C(=O)C1=C(C=CC(C)(C)O1)C2=O | 100 | 38.1 | 100.2 | Activity (Trypanosoma cruzi [8]): 26.7%
8 | CC(C)(O)CCC1=C(O)C(=O)c2ccccc2C1=O | 109 | > 100 | 125 | Activity (Trypanosoma cruzi [9]): 112.6%
9 | CC1CCC2=C(O1)C(=O)c1ccccc1C2=O (stereo not given) | 173 | 24.5 | 138.8 | Activity (Trypanosoma cruzi [10]): 15.6%
10 | CC1CC(c2ccccc2)C2=C(O1)C(=O)c1ccccc1C2=O (stereo not given) | 96 | 26.2 | 95.4 | –
11 | CC(=O)CC1CCC2=C(O1)C(=O)c1ccccc1C2=O (stereo not given) | 168 | 36.3 | 142.5 | –
12 | CC(=O)OC1CC(C)(C)OC2=C1C(=O)c1ccccc1C2=O (stereo not given) | 168 | 22.2 | 135.5 | Activity (Trypanosoma cruzi [11]): 32.9%
13 | CC1CS(=O)(=O)CCN1/N=C/c1ccc([N+](=O)[O-])o1 (stereo not given) [NIFURTIMOX] | 113 | 9.5 | 120.4 | –
14 | CC1(C)OC2=C(CC1O)C(=O)C(=O)c1ccccc12 (stereo not given) | 100 | 3.75 | 96.8 | Activity (Trypanosoma cruzi [12]): 30.4%
15 | CC1(C)CCC2=C(O1)c1ccccc1C(=O)C2=O [LAPACHONE] | 100 | 24.7 | 107.5 | Activity (Trypanosoma cruzi [13]): 2.9%

— ChEMBL document CHEMBL1143992, “Trypanosoma cruzi: activities of lapachol and alpha- and beta-lapachone derivatives against epimastigote and trypomastigote forms” (Bioorg Med Chem, 2008)
